Assay results reported in ChEMBL document CHEMBL2086369, “Design, synthesis, and pharmacological characterization of indol-3-ylacetamides, indol-3-yloxoacetamides, and indol-3-ylcarboxamides: potent and selective CB2 cannabinoid receptor inverse agonists” (J Med Chem, 2012).
Calls of active or inactive are those of the source. No cut-off for these calls is given here.

Columns and labels:
Cannabinoid receptor 1 = Cannabinoid receptor 1 (Homo sapiens, UniProt P21554); experiment: biochemical; format: cell-based, HEK293
Cannabinoid receptor 2 [1] = target: T1, Cannabinoid receptor 2 (Homo sapiens, UniProt P34972); experiment: Displacement of [3H]CP-55,940 from human recombinant CB2 receptor transfected in HEK cells; format: cell-based, HEK293
Homo sapiens = species: Homo sapiens; experiment: Selectivity index, ratio of Ki for human recombinant CB1 receptor to Ki for human recombinant CB2 receptor
Cannabinoid receptor 2 [2] = target: T1, Cannabinoid receptor 2; experiment: Inverse agonist activity at human CB2 receptor expressed in CHO cells assessed as increase of forskolin-induced cAMP level at 10 uM by scintillation counting; format: functional, cell-based
Outline: (§1)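 CHO cells expressing human CB2, trypsinized, 1 × 10⁶ cells per assay in HEPES-buffered saline with glucose, pH 7.4, 37 °C. Preincubated 10 min with 0.5 mM Ro 20-1724. Compound tested with 1 μM forskolin. Stopped with cold 6% TCA, ether-extracted, cAMP measured by [³H]cAMP competition binding to adrenal binding protein with scintillation counting. Given as % cAMP increase; means of ≥4 experiments in duplicate.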

Cannabinoid receptor 2 [3] = target: T1, Cannabinoid receptor 2; experiment: Inverse agonist activity at human CB2 receptor expressed in CHO cells assessed as increase of forskolin-induced cAMP level at 1 uM by scintillation counting; format: functional, cell-based
Outline: as §1

Mus musculus [4] = experiment: Analgesic activity in ip dosed mouse assessed as reduction of formalin-induced inflammatory pain administered 15 mins before formalin challenge measured for 15 to 60 mins; format: functional, organism-based
Outline: (§2)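 Mice (n = 8−10 per group) got compound ip (1 or 3 mg/kg) or vehicle 15 min before formalin (1.25% in saline, 30 μL) into the dorsal hindpaw. Where used, COR167 (1 mg/kg, ip) was given 5 min before compound. Time spent licking plus elevating the paw was scored every 5 min over phase 1 (0−7 min) and phase 2 (15−60 min). Mean ± SEM; ANOVA with Dunnett's test.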

Mus musculus [5] = experiment: Analgesic activity in mouse assessed as reduction of formalin-induced inflammatory pain at 1 mg/kg, ip administered 15 mins before formalin challenge measured for 15 to 60 mins in presence of CB2 agonist COR167; format: functional, organism-based; parameters: dose 1 mg/kg
Outline: as §2

Mus musculus [6] = experiment: Antinociceptive activity in mouse assessed as reduction of formalin-induced nocifensive response at 1 mg/kg, ip administered 15 mins before formalin challenge measured for 0 to 7 mins in presence of CB2 agonist COR167; format: functional, organism-based; parameters: dose 1 mg/kg
Outline: as §2

Mus musculus [7] = experiment: Antinociceptive activity in mouse assessed as reduction of formalin-induced nocifensive response at 1 to 3 mg/kg, ip administered 15 mins before formalin challenge measured for 0 to 7 mins; format: functional, organism-based
Outline: as §2

Cannabinoid receptor 2 [8] = target: T1, Cannabinoid receptor 2; settings: CHO, 10 uM
Cannabinoid receptor 2 [9] = target: T1, Cannabinoid receptor 2; settings: CHO, 1 uM

Sequence of Cannabinoid receptor 1 (P21554 whole entry): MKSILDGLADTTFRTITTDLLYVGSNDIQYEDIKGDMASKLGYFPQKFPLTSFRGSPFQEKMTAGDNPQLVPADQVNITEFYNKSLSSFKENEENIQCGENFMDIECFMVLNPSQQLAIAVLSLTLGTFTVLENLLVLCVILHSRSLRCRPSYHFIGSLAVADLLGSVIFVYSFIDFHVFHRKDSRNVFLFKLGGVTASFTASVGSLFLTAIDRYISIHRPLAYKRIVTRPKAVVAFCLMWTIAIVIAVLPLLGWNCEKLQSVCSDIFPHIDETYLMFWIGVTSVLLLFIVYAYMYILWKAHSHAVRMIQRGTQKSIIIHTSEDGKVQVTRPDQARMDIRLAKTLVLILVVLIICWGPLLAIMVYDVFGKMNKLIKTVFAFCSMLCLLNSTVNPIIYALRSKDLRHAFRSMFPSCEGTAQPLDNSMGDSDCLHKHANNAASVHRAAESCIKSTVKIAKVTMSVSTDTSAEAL
T1 sequence (P34972 whole entry): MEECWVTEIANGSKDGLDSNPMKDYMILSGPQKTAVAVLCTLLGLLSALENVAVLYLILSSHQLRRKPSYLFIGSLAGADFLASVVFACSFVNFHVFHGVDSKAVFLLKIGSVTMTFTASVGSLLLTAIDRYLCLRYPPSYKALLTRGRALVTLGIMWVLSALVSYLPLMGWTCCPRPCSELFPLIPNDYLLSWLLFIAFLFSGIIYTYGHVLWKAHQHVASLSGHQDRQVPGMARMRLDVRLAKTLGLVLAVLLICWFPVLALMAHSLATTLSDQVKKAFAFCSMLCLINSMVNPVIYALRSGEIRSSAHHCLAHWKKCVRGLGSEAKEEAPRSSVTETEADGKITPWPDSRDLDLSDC

| SMILES | Ki (Cannabinoid receptor 1) | Ki (Cannabinoid receptor 2 [1]) | Ratio Ki (Homo sapiens) | other results |
| --- | --- | --- | --- | --- |
| C=CCn1cc(CC(=O)NC2CCCCCC2)c2cc(-c3ccco3)ccc21 | > 10000 nM | 377 nM | > 26 |  |
| C=CCn1cc(C(=O)NC23CC4CC(CC(C4)C2)C3)c2cc(-c3ccccc3)ccc21 | 48.2 nM | 1.82 nM | 26.5 |  |
| C=CCn1cc(C(=O)NC23CC4CC(CC(C4)C2)C3)c2cc(-c3ccc(O)cc3)ccc21 | > 10000 nM | 22.2 nM | > 450 | Activity (Cannabinoid receptor 2 [2]): 68%; Activity (Cannabinoid receptor 2 [3]): 51% |
| Cn1cc(CC(=O)NC23CC4CC(CC(C4)C2)C3)c2cc(-c3ccccc3)ccc21 | 488 nM | 98 nM | 5 |  |
| O=C(Cc1cn(Cc2ccccc2)c2ccc(-c3ccccc3)cc12)NC12CC3CC(CC(C3)C1)C2 | > 10000 nM | 189 nM | > 52 |  |
| O=C(Cc1c[nH]c2ccc(-c3ccccc3)cc12)NC12CC3CC(CC(C3)C1)C2 | > 10000 nM | 70.8 nM | > 141 |  |
| C=CCn1cc(CC(=O)NC23CC4CC(CC(C4)C2)C3)c2cc(Br)ccc21 | > 10000 nM | 1090 nM | > 9 |  |
| CCCCCn1cc(CC(=O)NC23CC4CC(CC(C4)C2)C3)c2cc(-c3ccccc3)ccc21 | 2380 nM | 70 nM | 34 |  |
| CCCCCn1cc(C(=O)C(=O)NC23CC4CC(CC(C4)C2)C3)c2cc(-c3ccccc3)ccc21 | > 10000 nM | 12.7 nM | > 787 | Activity (Cannabinoid receptor 2 [2]): 70%; Activity (Cannabinoid receptor 2 [3]): 55% |
| CCCCCn1cc(C(=O)NC23CC4CC(CC(C4)C2)C3)c2cc(-c3cccs3)ccc21 | 3620 nM | 6.37 nM | 568 | Activity (Cannabinoid receptor 2 [2]): 135%; Activity (Cannabinoid receptor 2 [3]): 106% |
| C=CCCn1cc(CC(=O)NC23CC4CC(CC(C4)C2)C3)c2cc(-c3ccccc3)ccc21 | 1830 nM | 17.8 nM | 103 |  |
| CCn1cc(CC(=O)NC23CC4CC(CC(C4)C2)C3)c2cc(-c3ccccc3)ccc21 | 698 nM | 67 nM | 10.4 |  |
| C=CCn1cc(CC(=O)NC2CCCCC2)c2cc(OCc3cccc(OC)c3)ccc21 | > 10000 nM | 400 nM | > 25 |  |
| CCCCCn1cc(C(=O)C(=O)NC23CC4CC(CC(C4)C2)C3)c2cc(-c3ccco3)ccc21 | 345 nM | 0.37 nM | 932 | Activity (Mus musculus [4]): Dose-dependent effect; Activity (Cannabinoid receptor 2 [2]): 163%; Activity (Mus musculus [5]): Active; Activity (Mus musculus [6]): Active; Activity (Mus musculus [7]): inactive; Activity (Cannabinoid receptor 2 [3]): 138% |
| CCCCCn1cc(C(=O)NC23CC4CC(CC(C4)C2)C3)c2ccc(-c3ccccc3)cc21 | 2.03 nM | 3.52 nM | 0.6 |  |
| CCCCCn1cc(CC(=O)NC23CC4CC(CC(C4)C2)C3)c2cc(-c3ccco3)ccc21 | 1660 nM | 110 nM | 15.1 |  |
| CCCCn1cc(CC(=O)NC23CC4CC(CC(C4)C2)C3)c2cc(-c3ccccc3)ccc21 | > 10000 nM | 20.5 nM | > 487 |  |
| C=CCn1cc(CC(=O)NC23CC4CC(CC(C4)C2)C3)c2cc(-c3ccccc3)ccc21 | 530 nM | 50 nM | 10.6 | Activity (Cannabinoid receptor 2 [2]): 88%; Activity (Cannabinoid receptor 2 [3]): 67% |
| CCCC(C)(C)c1ccc2c(c1)OC(C)(C)[C@@H]1CC=C(C)C[C@@H]21 |  |  |  | inhibition (Cannabinoid receptor 2 [8]): 94%; inhibition (Cannabinoid receptor 2 [9]): 87% |
| CCCCCn1cc(C(=O)C(=O)NC2CCCCC2)c2cc(-c3ccccc3)ccc21 | > 10000 nM | 11.2 nM | > 892 |  |
| CCCCCn1cc(CC(=O)NC23CC4CC(CC(C4)C2)C3)c2cc(Br)ccc21 | 5510 nM | 170 nM | 32.4 |  |
| CCCCCn1cc(C(=O)NC23CC4CC(CC(C4)C2)C3)c(=O)c2cc(-c3ccco3)ccc21 | > 10000 nM |  |  |  |
| CCCCCn1cc(C(=O)NC23CC4CC(CC(C4)C2)C3)c2cc(-c3ccccc3)ccc21 | 1050 nM | 11.6 nM | 90.7 |  |
| CCCn1cc(CC(=O)NC23CC4CC(CC(C4)C2)C3)c2cc(-c3ccccc3)ccc21 | 1510 nM | 11.8 nM | 128 |  |
| C=CCn1cc(C(=O)NC23CC4CC(CC(C4)C2)C3)c2cc(-c3ccco3)ccc21 | 2790 nM | 5.73 nM | 488 |  |
| C=CCn1cc(CC(=O)NC23CC4CC(CC(C4)C2)C3)c2cc(-c3ccco3)ccc21 | 560 nM | 50 nM | 11.2 |  |
| C=CCn1cc(C(=O)C(=O)NC23CC4CC(CC(C4)C2)C3)c2cc(-c3ccco3)ccc21 | 3620 nM | 10.3 nM | 351 | Activity (Cannabinoid receptor 2 [2]): 75%; Activity (Cannabinoid receptor 2 [3]): 62% |
| CCCCCn1cc(C(=O)NC23CC4CC(CC(C4)C2)C3)c2cc(-c3ccco3)ccc21 | 342 nM | 2.48 nM | 138 | Activity (Mus musculus [4]): Dose-dependent effect; Activity (Cannabinoid receptor 2 [2]): 110%; Activity (Mus musculus [5]): inactive; Activity (Mus musculus [6]): inactive; Activity (Mus musculus [7]): inactive; Activity (Cannabinoid receptor 2 [3]): 93% |
| C=CCn1cc(C(=O)C(=O)NC23CC4CC(CC(C4)C2)C3)c2cc(-c3ccccc3)ccc21 | 3920 nM | 25.4 nM | 154 |  |
